The record followed here is PMC4176526 (Bioorganic & medicinal chemistry letters, 2014).

SMILES strings stand for the structures.

For this test, the target named is Myc-tagged Akt1 (Homo sapiens, UniProt P31749). It is filed as biochemical. To be noted: at 5 µM, immunoblot. Put shortly: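 HEK293 cells transfected with Myc-tagged Akt1; the kinase was immunoprecipitated with anti-Myc antibody. The immobilized enzyme was incubated with a GSK3β fusion protein substrate, with or without test compound. Phospho-GSK3β was detected by immunoblot, and an approximate IC50 was estimated from the blots.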
Chain of Myc-tagged Akt1 (P31749 whole entry, the tested form may be a part): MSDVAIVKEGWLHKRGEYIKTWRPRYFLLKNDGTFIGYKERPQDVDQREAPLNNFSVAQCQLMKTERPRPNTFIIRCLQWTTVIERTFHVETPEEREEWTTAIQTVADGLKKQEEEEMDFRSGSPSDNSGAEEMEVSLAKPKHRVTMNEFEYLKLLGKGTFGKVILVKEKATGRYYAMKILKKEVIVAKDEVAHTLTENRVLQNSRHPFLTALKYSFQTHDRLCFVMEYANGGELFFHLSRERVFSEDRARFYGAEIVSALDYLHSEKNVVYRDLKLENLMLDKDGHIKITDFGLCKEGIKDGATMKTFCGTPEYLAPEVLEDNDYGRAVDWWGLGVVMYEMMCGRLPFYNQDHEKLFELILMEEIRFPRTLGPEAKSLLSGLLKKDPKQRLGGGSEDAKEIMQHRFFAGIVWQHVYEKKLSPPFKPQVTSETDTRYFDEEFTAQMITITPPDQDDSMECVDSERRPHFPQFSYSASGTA
For orientation: Immunoblotting shows a protein as a band on a membrane.

For `NC1(c2ccc(-c3nc4ccn5c(=O)[nH]nc5c4cc3-c3ccccc3)cc2)CCC1` [MK2206], the “phosphorylation of GSK3β” value was “completely blocks”.
